Experimental findings from ChEMBL document CHEMBL1212892, “Tirucallane-type alkaloids from the bark of Dysoxylum laxiracemosum” (J Nat Prod, 2010) are described below.

One may read the IC50 as the concentration at which inhibition is half-maximal. A higher IC50 goes with a need for much substance.

Format in all cases: functional, cell-based
The test system of one experiment is A549. As to the kind of experiment: Cytotoxicity against human A549 cells after 48 hrs by MTT assay. As to conditions: A549, 48 h. The gist of the method:
(§1)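 Cells grown in RPMI-1640 or DMEM with 10% FBS, 37 °C, 5% CO2. Adherent cells seeded at 1 × 10^5 cells/mL and left 12 h to attach before dosing; suspension cells seeded just before dosing. Compound at 0.0625, 0.32, 1.6, 8 and 40 µM in triplicate for 48 h, cisplatin positive control. Viability by MTT; IC50 by Reed and Muench method.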

Another experiment concerns MCF7. Briefly: Cytotoxicity against human MCF7 cells after 48 hrs by MTT assay. As to conditions: MCF7, 48 h. The method in brief: as §1
A further experiment relates to SMMC-7721. As to the kind of experiment: Cytotoxicity against human SMMC7721 cells after 48 hrs by MTT assay. As to conditions: SMMC-7721, 48 h. The method in brief:
as §1
On the technique in general: Tetrazolium assays rely on reduction of a dye to a coloured formazan, in cell work by metabolically active cells.

In a further experiment the test system is HL-60. Briefly: Cytotoxicity against human HL60 cells after 48 hrs by MTT assay. As to conditions: HL-60, 48 h. The gist of the method:
as §1

The test system of a further experiment is SW480. Briefly: Cytotoxicity against human SW480 cells after 48 hrs by MTT assay. As to conditions: SW480, 48 h. The gist of the method: as §1

With `C=C(C)C(=O)c1cc([C@@H]2CC[C@]3(C)C4=CCC5C(C)(C)[C@H](O)CC[C@]5(C)[C@H]4CC[C@@]23C)c[nH]1` (stereo partly drawn) [LAXIRACEMOSIN E], the IC50 in the experiment on A549 came out at 3.7 µM; in the experiment with MCF7, 5.1 µM; in the experiment on SMMC-7721 it was 2.7 µM; in the experiment with HL-60 it was 1.5 µM; with SW480 it was 3.7 µM.

Consider `CC(C)C(=O)c1cc([C@@H]2CC[C@]3(C)C4=CCC5C(C)(C)[C@H](O)CC[C@]5(C)[C@H]4CC[C@@]23C)c[nH]1` (stereo partly drawn) [LAXIRACEMOSIN A], for which the IC50 in the experiment with A549 stood at 5.4 µM; in the experiment on MCF7, 16.8 µM; with SMMC-7721 it was 9.5 µM; in the experiment with HL-60, 3.1 µM; in the experiment with SW480, 7.2 µM.

Regarding `CC(C)(O)C(=O)c1cc([C@@H]2CC[C@]3(C)C4=CCC5C(C)(C)[C@H](O)CC[C@]5(C)[C@H]4CC[C@@]23C)c[nH]1` (stereo partly drawn) [LAXIRACEMOSIN D], the IC50 with A549 is above 20 µM; in the experiment with MCF7, above 20 µM; in the experiment with SMMC-7721, above 20 µM; with HL-60, 6.8 µM; in the experiment with SW480 it was above 20 µM.

As to `CC(C)C(=O)c1cc([C@@H]2CC[C@]3(C)C4=CCC5C(C)(C)C(=O)CC[C@]5(C)[C@H]4CC[C@@]23C)c[nH]1` (stereo partly drawn) [LAXIRACEMOSIN B], the IC50 in the experiment with A549 was 13.4 µM; with MCF7, above 20 µM; in the experiment with SMMC-7721, 19 µM; in the experiment with HL-60 it was 12.8 µM; in the experiment on SW480 it was above 20 µM.

In the case of `CC1(C)C2CC=C3[C@H](CC[C@@]4(C)[C@H](c5c[nH]c(C=O)c5)CC[C@]34C)[C@@]2(C)CC[C@H]1O` (stereo partly drawn) [LAXIRACEMOSIN F], the IC50 in the experiment with A549 was above 20 µM; in the experiment with MCF7 it was above 20 µM; in the experiment with SMMC-7721, 15.6 µM; in the experiment on HL-60, 15.7 µM; in the experiment on SW480, above 20 µM.
